Experimental data from different studies.
Compare with care: the assays were run in different laboratories.
Target: Cyclin-dependent kinase 5 (CDK5, Homo sapiens, UniProt Q00535)

`Nc1ncc2c(n1)-c1c([nH]c3ccc(C#CC4CC4)cc13)CCCC2` gave a remaining binding of 96% (binding, competition with immobilised ligand; 1 µM).
The remaining binding of `O=C(NCC1CCOCC1)c1n[nH]cc1NC(=O)c1c(F)cccc1F` is reported as 83% (binding, competition with immobilised ligand; 1 µM).
With `CC1=C(C#N)C(c2ccc3c(c2)c(NC(=O)c2ccccc2C)nn3C)C(C#N)=C(C)N1` the remaining binding was 87% (cell-free assay, competition with immobilised ligand; 1 µM).
`C[C@@H]1CCN(c2nccc(-c3cnn4ncccc34)n2)C1` gave a remaining binding of 100% (binding; 1 µM).
`Cc1cc(NC(=O)c2cccc(S(F)(F)(F)(F)F)c2)cc(-n2ccn3nc(-c4cccnc4)cc23)c1` gave a remaining binding of 100% (cell-free assay, competition with immobilised ligand; 1 µM).
`F[C@@H]1CCN(c2nccc(-c3cnn4ncccc34)n2)C1` gave a remaining binding of 100% (binding; 1 µM).
`Cc1cnc(Nc2ccc(C(=O)N3CCC(N4CCCC4)CC3)cc2)nc1-c1cc2ccccc2s1` gave a remaining binding of 76% (binding, competition with immobilised ligand; 1 µM).
For `CCCCN(CCCC)C(=O)CN1C[C@@H](c2cc(OC)c3c(c2)OCO3)[C@H](C(=O)O)[C@H]1CC(C)(C)CCC`, the remaining binding was 97.7% (cell-free assay, competition with immobilised ligand; 1 µM).
The remaining binding of `O=C(NCCCN1CCOCC1)c1ccc(Nc2nccc(-c3cc4ccccc4s3)n2)cc1` is reported as 84% (binding, competition with immobilised ligand; 1 µM).
`c1cncc(-c2cccc(Nc3nccc(NC4CCCCC4)n3)c2)c1` has a remaining binding of 81% (binding, competition with immobilised ligand; 10 µM).
`COc1ccnn2ncc(-c3ccnc(N(C)C)n3)c12` gave a remaining binding of 100% (binding; 1 µM).
`FC(F)(F)Oc1cccc(-c2cnc3ccc(-c4ccncc4)nn23)c1` has a remaining binding of 93% (cell-free assay, competition with immobilised ligand; 5 µM).
`CN(C)c1nccc(-c2cnc3ncccn23)n1` gave a remaining binding of 91% (binding; 1 µM).
`CSc1cccnc1N1CCN(Cc2nc3ccccc3[nH]2)CC1` gave a remaining binding of 99% (cell-free assay, competition with immobilised ligand; 1 µM).
For `CNC(=O)[C@@H]1CC[C@@H](n2c(-c3ccc4cnccc4c3)nc3ccc(C(=O)NCc4cccc(C(N)=O)c4)cc32)C1`, the remaining binding was 89% (binding, competition with immobilised ligand; 1 µM).
`c1cnn2ncc(-c3ccnc(N4CCC45COC5)n3)c2c1` gave a remaining binding of 99% (binding; 1 µM).
For `CNCc1ccccc1-c1csc([C@@H](C)Nc2nc(C)nc3cc(OC)c(OC)cc23)c1`, the remaining binding was 78% (cell-free assay, competition with immobilised ligand; 1 µM).
`O=C(NCCCN1CCOCC1)c1ccc(Nc2ncc(Cl)c(-c3ccc(Cl)s3)n2)cc1` gave a remaining binding of 42% (binding, competition with immobilised ligand; 1 µM).
The remaining binding of `N[C@@H]1CCN(c2nccc(-c3cnn4ncccc34)n2)C1` is reported as 100% (binding; 1 µM).
`CCS(=O)(=O)c1cc2cc(C[C@](O)(CC(C)(C)c3ccc(F)cc3C(N)=O)C(F)(F)F)[nH]c2cn1` gave a remaining binding of 100% (cell-free assay, competition with immobilised ligand; 1 µM).
For `CC1CCCN1c1nccc(-c2cnn3ncccc23)n1` (stereo not shown), the remaining binding was 96% (binding; 1 µM).
`COc1cnc(Nc2cccc(S(N)(=O)=O)c2)nc1N1CCN(c2ccccc2)C(=O)C1` gave a remaining binding of 100% (binding, competition with immobilised ligand; 1 µM).
